The term IC50 denotes the concentration that inhibits the measured activity by half.

Structures are written as SMILES. Activity calls are given as the source filed them. The calls are words filed in the database; no cut-off is given here.

Test [1] has as its system MDA-MB-231. The test can be described thus: Growth inhibition of human MDA-MB-231 cells after 4 days by WST8 assay. The conditions noted are these: MDA-MB-231, 96 h. A general note: Tetrazolium assays rely on reduction of a dye to a coloured formazan, in cell work by metabolically active cells.
The subject of test [2] is MDA-MB-231. Put plainly: Induction of cell death in human MDA-MB-231 cells at 1 uM after 48 hrs by trypan blue assay. Format: functional. The method in brief: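 MDA-MB-231 breast cancer cells exposed to compound for 48 hours. Viability scored by trypan blue exclusion. Read-out is percentage of cells dead.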
For test [3], the system named is MDA-MB-231. The test can be described thus: Induction of degradation of cIAP1 in human MDA-MB-231 cells after 24 hrs by Western blot analysis. Format: functional, cell-based. The procedure, abridged: (§1)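 MDA-MB-231 breast cancer cells exposed to a range of concentrations for 24 hours; lysate proteins probed by Western blot with specific antibodies against cIAP-1, caspase-8, and pro- and cleaved PARP.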
(In general: In western blotting, separated proteins are transferred to a membrane and probed.)

For test [4], the system named is MDA-MB-231. Put plainly: Induction of cell death in human MDA-MB-231 cells after 48 hrs by trypan blue assay. Format: functional, cell-based. The method in brief:
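MDA-MB-231 breast cancer cells exposed to a range of compound concentrations for 48 hours; viability scored by trypan blue exclusion; percent dead cells reported.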

Test [5] deals with MDA-MB-231. The test can be described thus: Induction of degradation of cIAP1 in human MDA-MB-231 cells upto 100 nM after 24 hrs by Western blot analysis. Format: functional, cell-based. The procedure, abridged:
as §1

The subject of test [6] is MDA-MB-231. The test can be described thus: Induction of caspase 8 processing in human MDA-MB-231 cells within 24 hrs by Western blot analysis. It counts as functional, cell-based. The procedure, abridged:
as §1

Test [7] concerns MDA-MB-231. Put plainly: Induction of poly(ADP-ribose) polymerase cleavage in human MDA-MB-231 cells within 24 hrs by Western blot analysis. Format: functional, cell-based. The method in brief: as §1

Regarding `CN[C@@H](C)C(=O)N[C@H]1Cc2ccccc2[C@H]2CCC[C@@H](C(=O)NC(c3ccccc3)c3ccccc3)N2C1=O`, in test [1], half-maximal inhibition (IC50) required 1370 nM. The Activity in test [2] was less than 20%; in test [4], “Dose-dependent effect”. Moreover, the result in test [3] was Active.
As for `CN[C@@H](C)C(=O)N[C@H]1Cc2ccccc2[C@H]2CC[C@@H](C(=O)N[C@@H]3CCCc4ccccc43)N2C1=O`, the Activity in test [2] is 75%; in test [6], “Dose-dependent effect”; in test [4] it was “Dose-dependent effect”; in test [7] it was “Dose-dependent effect”. In addition, the outcome in test [5] and in test [3] was Active.
For `CN[C@@H](C)C(=O)N[C@H]1Cc2ccccc2[C@H]2CC[C@@H](C(=O)NC(c3ccccc3)c3ccccc3)N2C1=O`, the outcome in test [3] was Active. The Activity entry in test [4] is “Dose-dependent effect”.

For the origin of these results see ChEMBL document CHEMBL1140231, “Design, synthesis, and evaluation of tricyclic, conformationally constrained small-molecule mimetics of second mitochondria-derived activator of caspases” (J Med Chem, 2008).
